GAA850 FXN act: frataxin GAA850 promoter activation; HEK293 lucGAA850 FXN promoter luciferase reporter, 24 h; percent of 10 µM SAHA response; activation, % at 6 µM; 0.56% of 360,000 active; AID 540364;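 active means activation above the average of all compounds screened plus 3 SD, cutoff fixed separately per campaign, cut at about 7.5% in these data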
CTSL1 counter: counter-screen for PFM18AAP inhibitors: inhibitors of F. hepatica cathepsin L1. recombinant F. hepatica cathepsin L1, Z-Leu-Arg-MCA fluorescence. inhibition, % at 5.96 µM. 0.49% of 300,000 active;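 active means inhibition above the mean of all tested compounds plus 3 SD, set per screening campaign, cut at about 17% in these data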
SENP1 inh: blocks the human SENP1 SUMO protease catalytic domain | Q9P0U3 | recombinant SENP1 catalytic domain, CyPet-SUMO1-YPet FRET cleavage | inhibition, % at 10 µM | 0.21% of 360,000 active | AID 624204;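 active means inhibition at least 30% at 10 µM, raw YFP signal under a set limit, fluorescence ratio 0.5 to 1.5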
Target sequence (Q9P0U3 419-644 limits assumed): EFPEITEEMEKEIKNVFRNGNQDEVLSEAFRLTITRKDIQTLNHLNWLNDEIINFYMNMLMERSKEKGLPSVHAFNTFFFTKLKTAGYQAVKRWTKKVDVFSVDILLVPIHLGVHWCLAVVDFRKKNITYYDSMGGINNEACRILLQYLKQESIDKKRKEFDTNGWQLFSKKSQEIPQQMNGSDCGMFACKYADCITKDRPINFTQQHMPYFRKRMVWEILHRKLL
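Test system: hSENP1 catalytic domain, recombinant; Amount: 20 pM final SENP1 enzyme; Medium: Tris pH 8 buffer plus EDTA, NaCl, BME, BSA, NP40, catalase; Schedule: 50 min enzyme reaction, room temperature, light-protected; Technique: FRET fluorescence in CFP and YFP emission channels; Controls: no-enzyme wells low, DMSO-plus-enzyme wells high control.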
PfM18AAP inh: blocks P. falciparum M18 aspartyl aminopeptidase; recombinant PfM18AAP, H-Glu-NHMec fluorogenic cleavage; inhibition, % at 7.35 µM; 1.2% of 290,000 active; AID 1822;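 active means inhibition above the campaign mean inhibition over all tested compounds plus 3 SD, cut at about 28% in these data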
HDAC3 inhib: inhibitors of human histone deacetylase 3; O15379; recombinant HDAC3, fluorogenic peptide/trypsin coupled, fluorescence; inhibition, % at 8.3 µM; 0.15% of 320,000 active; in the data active means inhibition above about 26%, passing the limit was not always enough; inconclusive means no clear call, values can overlap the other calls
Target sequence (O15379 whole entry, looked up): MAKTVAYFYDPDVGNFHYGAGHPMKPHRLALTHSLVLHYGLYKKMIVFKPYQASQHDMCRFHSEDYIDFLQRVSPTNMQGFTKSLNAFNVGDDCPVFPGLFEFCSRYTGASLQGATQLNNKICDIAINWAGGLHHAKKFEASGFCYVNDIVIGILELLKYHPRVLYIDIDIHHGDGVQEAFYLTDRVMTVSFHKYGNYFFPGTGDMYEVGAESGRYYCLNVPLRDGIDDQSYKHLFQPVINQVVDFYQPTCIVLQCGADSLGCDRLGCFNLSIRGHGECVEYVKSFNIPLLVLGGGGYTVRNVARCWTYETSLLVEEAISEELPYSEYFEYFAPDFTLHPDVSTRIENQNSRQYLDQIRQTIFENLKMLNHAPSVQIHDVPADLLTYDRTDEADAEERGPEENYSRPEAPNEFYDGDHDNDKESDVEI
AHR act: activators of human aryl hydrocarbon receptor; P35869; AHR-responsive luciferase reporter cells, luminescence; activation, % at 5 µM; 2.5% of 320,000 active; AID 2796; in the data active means activation above about 47%
Numbers stand for hits; . = inactive; ? = inconclusive; / = no result given. Hits are enriched below; roughly 4.2% of the tested compounds scored in any of these assays.

SMILES	GAA850 FXN act	CTSL1 counter	SENP1 inh	PfM18AAP inh	HDAC3 inhib	AHR act
CC1(C)CC(Cc2ccc(Cl)nc2)N(C(=O)OC(C)(C)C)C1 (centres undefined)	.	/	.	/	/	/
CN=c1scc(-c2cccs2)n1/N=C/c1ccc(O)c(O)c1O	.	.	.	31.0	.	.
COc1cc(/C=C/c2nc3ccccc3c(=O)[nH]2)cc(OC)c1OC	.	.	.	.	.	.
Cc1nc(Nc2ccc(Cl)cc2)c2oc3ccccc3c2n1	.	.	.	.	.	78
CC(=O)Nc1sc(N/N=C\c2ccccc2Cl)nc1-c1cccs1	.	.	.	.	.	59
CC(=O)N1CCN(C(c2ccccc2)c2nnnn2C(C)(C)C)CC1 (centres undefined)	/	/	.	/	/	/
O=C(Nc1ccc(C(F)(F)F)cc1)c1cccnc1N1CCOCC1	.	.	.	.	.	60.6
COc1cc(OC)cc(-c2sc3ccc(OC)cc3c2C#CCCO)c1	.	/	.	/	.	.
COc1ccccc1Nc1nc(-c2cccnc2)cs1	.	.	.	.	.	.
CC(/C=N/Nc1nnc2c(n1)[nH]c1ccccc12)=C\c1ccco1	.	.	.	.	.	72.9
COc1cc(OC)cc(C(=O)Nc2cccc3cccnc23)c1	.	.	.	.	.	50.3
Cc1sc2nc(CN3CCN(c4ccc(O)cc4)CC3)[nH]c(=O)c2c1C	.	.	.	32	.	.
COc1ccc(OCC(=O)Nc2cccc(-c3nc4ccccc4[nH]3)c2)cc1	.	.	.	.	.	.
CC(=O)C1=C(C)NC(SCC(=O)c2ccc(F)cc2)=C(C#N)C1c1ccco1 (centres undefined)	.	.	.	.	.	64
CC(C)=C(NC(=O)c1ccccc1)C(=O)N/N=C/c1ccc(O)cc1	.	.	.	.	.	.
COc1ccc(NC(=O)CN(C)C(=O)/C=C/c2cn(-c3ccccc3)nc2-c2ccc(F)cc2)cc1	.	.	.	/	.	.
C(=N\NCc1ccccc1)/c1ccc2nccnc2c1	.	.	.	.	.	.
CCc1noc(N)c1C(=O)Nc1ccc(Cl)cc1	.	.	.	.	.	76.2
COc1cc(C=NO)nc(-c2ccccn2)c1	.	/	.	/	/	/
Cc1ccc(Nc2ncnc3c2oc2ccccc23)cc1	.	.	.	.	.	54
Cc1ccc(-n2c(=S)[nH]c3c(oc4ccccc43)c2=O)cc1	.	.	.	.	.	.
C/C(CC(=O)Nc1ccc2ccccc2c1)=N\NC(=O)c1cnccn1	.	.	.	.	.	.
CCn1cc(C(=O)OCC(=O)Nc2c(C)cccc2C)c(=O)c2ccc(C)nc21	.	.	.	.	.	.
Nc1nc(N)nc(C2C=CCCC2)n1 (centres undefined)	.	/	.	/	/	/
CC(C)CN1CCN(CCCOC(=O)Nc2cccc3ccccc23)CC1C (centres undefined)	.	/	.	/	/	/
SMILES	GAA850 FXN act	CTSL1 counter	SENP1 inh	PfM18AAP inh	HDAC3 inhib	AHR act
COc1ccccc1NCC(=O)NN=C1CCS(=O)(=O)c2ccc(F)cc21	.	/	.	/	.	49
Cc1c(C)c2c(C)nn(-c3ccccc3)c2[nH]c1=O	.	.	.	.	.	96
O=C1c2ccccc2C(=O)c2[nH]cnc21	.	/	.	.	.	/
Cn1c(CC(=O)Nc2ccccc2F)nnc1SCC(=O)Nc1nccs1	.	.	.	.	.	.
O=C(/C=C/c1ccc(Cl)c([N+](=O)[O-])c1)NCc1cccnc1	.	.	.	.	.	60
Cc1ccc(-c2nc(=S)c3c(n2Cc2ccco2)CC(C)(C)OC3)cc1	7.6	.	.	.	.	.
Cc1ccc(Cl)cc1NC1=C/C(=N\S(=O)(=O)c2cccs2)c2ccccc2C1=O	.	59.5	.	.	.	.
COc1ccccc1CN(C)C[C@H]1OCc2cnnn2CCCC(=O)N([C@@H](C)CO)C[C@@H]1C	.	/	.	/	/	/
Cc1c(Cl)cccc1NC(=S)NC1CC1	.	.	.	.	.	.
Cc1ccc(C2=NC(=O)/C(=C/c3cc(O)c(O)c(Br)c3)S2)cc1	.	/	.	48	/	/
O=C(N/N=C/c1ccc2c(c1)OCO2)C1CC1	.	.	.	.	.	67
CCCOc1cccc(C(=O)Nc2ccc3c(c2)OCCO3)c1	.	.	.	.	.	.
CCCCn1c(-c2cccnc2)n[nH]c1=S	.	.	.	30	.	.
O=C1/C(=C/c2cccnc2)SC(=S)N1c1ccccc1	.	.	.	.	.	.
Cc1ccccc1Nc1nc(N)nc(COC(=O)c2c(C)noc2C)n1	.	/	.	/	.	.
CCN(CC)CCSc1nc2c([nH]1)c(=S)n(C)c(=O)n2C	.	/	.	/	/	/
CC(C)=NOc1cc(NC(=O)CCl)cc([N+](=O)[O-])c1	.	78.9	.	.	.	.
CCOc1ccc(OCC)c(NC(=O)C2CCCN2S(=O)(=O)c2cccc3cccnc23)c1 (centres undefined)	.	.	.	.	.	47
COc1ccc(C(=O)Nc2ccccc2C(=O)NC(C(=O)NCc2ccco2)C(C)C)cc1 (centres undefined)	.	48.4	.	.	.	.
C(=N\Nc1nc2ccccc2[nH]1)/c1cccc2nccnc12	.	.	.	.	.	.
CCc1nc(Nc2ccc3c(c2)OCCO3)c2oc3ccccc3c2n1	.	.	.	.	.	63
COc1ccc(/C=N/NC(=O)c2nn(-c3ccccc3)c(=O)c3c(N)scc23)cc1	.	30.9	.	.	.	.
COC(=O)c1ccc(OC(=O)c2cccnc2)cc1	.	.	.	.	41.7	.
Cc1ccc(CSc2ccc3nnc(-c4cccnc4)n3n2)cc1	.	.	.	.	.	71
C=CCC(CC(O)COCCC)C(=O)NNC(=S)Nc1ccccc1 (centres undefined)	.	.	.	30.0	.	.
SMILES	GAA850 FXN act	CTSL1 counter	SENP1 inh	PfM18AAP inh	HDAC3 inhib	AHR act
COc1cccc(Nc2ncnc3sccc23)c1	.	.	.	.	.	52.0
CN1CCN(/N=C/c2c3ccccc3c(Cl)c3ccccc23)CC1	.	.	.	.	.	56.5
CC(=O)C1=C(C)NC(SCC(=O)c2cc(Cl)ccc2Cl)=C(C#N)C1c1ccco1 (centres undefined)	.	.	.	.	.	83
O=C(COC(=O)/C=C/c1ccco1)NC1CCCCC1	.	/	.	/	.	.
Cc1ccc2nc(NNC(=O)c3ccc4c(c3)OCCO4)sc2c1	.	.	.	.	.	48
COc1ccccc1CNC(=O)c1cc(-c2ccncc2)nc2c(Cl)cccc12	.	.	.	.	.	.
COc1ccc(CCN2C(=O)COc3ccccc3C2C(=O)Nc2ccc3c(c2)OCCO3)cc1OC (centres undefined)	/	/	.	/	/	/
CCCNC(=O)C1(C)CCN(C(=O)COCc2ccccc2)C1 (centres undefined)	.	/	.	/	/	/
O=C1N=C(N2C=CC(=C3C=CNC=C3)C=C2)/C(=C/N=NC(=O)c2ccccc2O)S1	.	.	.	28.9	.	.
Cc1ccccc1NS(=O)(=O)c1ccc(-c2ccc(=O)[nH]n2)o1	.	.	.	.	.	.

Bioassay records: PubChem, several laboratories
